The source made the active and inactive calls. The calls are words filed in the database; no cut-off is given here.
Key:
[1] = Drug uptake in human BCC1 cells assessed as deposition in mitochondria at 3.2 uM after 30 mins by phase contrast microscopy; assay type: ADME; conditions: bcc1, 0.5 h
How it was run: (§1)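 BCC1 cells incubated 30 min in serum-free DMEM with 3.2 μM or 0.2 μM PS, washed, and imaged at 640X under phase contrast or HPPH fluorescence. Cultures then kept a further 4 h in PS- and serum-free DMEM and imaged again under the same conditions to follow subcellular redistribution.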

[2] = target: MAP kinase p38 (Homo sapiens) (UniProt O15264+Q15759+Q16539+P53778); assay: Activation of p38 MAPK in human BCC1 cells assessed as dimerization of STAT3 after 9 mins by Western blotting in presence of 665 nm laser light; assay type: cell-based
How it was run: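 Subconfluent BCC1 cells, 2 h in serum-free DMEM with 2-fold serially diluted PS, then 665 nm dye-laser light for 9 min at 37°C (3 J/cm²) in serum-free medium. Cells extracted immediately and lysed in RIPA. 20 μg protein run on 6–10% SDS gels and immunoblotted for STAT3, p38/P-p38 and EGFR with ECL detection. Crosslinking given as % monomeric STAT3 converted to dimer form I.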

[3] = system: BCC1; assay: Increase in STAT3 cross linking level in human BCC1 cells assessed as dimerization of STAT3 after 9 mins by Western blotting in presence of 665 nm light
[4] = system: BCC1 cells (Homo sapiens); assay: Ratio of drug uptake in human BCC1 cells in serum free medium to drug uptake in human BCC1 cells in medium containing 10% fetal calf serum by fluorescent microscopy
[5] = system: BCC1; assay: Induction of apoptosis in human BCC1 cells assessed as survival after 24 hrs by trypan blue assay; assay type: functional, cell-based
How it was run: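 BCC1 cells were loaded for 2 h in serum-free DMEM with 2-fold serial dilutions of photosensitizer. After washing, they were illuminated in serum-free medium at 37° with 665 nm dye-laser light for 9 min (3 J/cm²). Cells were then cultured 24 h in DMEM/10% FCS and trypsinized. Trypan blue-excluding cells were counted by hemocytometer and expressed relative to untreated controls.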

[6] = Drug uptake in human BCC1 cells assessed as deposition in mitochondria at 3.2 uM after 30 mins by HPPH fluorescence spectrophotometry; assay type: ADME; conditions: bcc1, 0.5 h; how it was run: as §1
[7] = Drug uptake in human BCC1 cells at 200 nM after 30 mins by fluorescent microscopy; conditions: bcc1, 30 min, 0.2 µM
[8] = system: BCC1; assay: Reduction in EGFR levels in human BCC1 cells after 9 mins by Western blotting in presence of 665 nm laser light; assay type: functional, cell-based
How it was run: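 BCC1 cells were incubated 2 h in serum-free DMEM with 2-fold serially diluted photosensitizer, washed, and illuminated with 665 nm light for 9 min (3 J/cm²). They were extracted immediately in RIPA buffer. Extracts (20 μg protein) were run on 6–10% SDS gels and immunoblotted for STAT3, EGFR, p38 and P-p38 with ECL detection. STAT3 crosslinking was scored as percent conversion of monomer into dimer form I.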

[9] = Drug uptake in human BCC1 cells assessed as subcellular localization at 3.2 uM after 4 hrs by phase contrast microscopy; assay type: ADME, cell-based; conditions: bcc1, 4 h; how it was run: as §1
[10] = Drug uptake in human BCC1 cells assessed as deposition in mitochondria at 200 nM after 30 mins by phase contrast microscopy; assay type: ADME; conditions: bcc1, 0.5 h, 0.2 µM
How it was run: (§2)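 BCC1 cells in subconfluent culture, washed and incubated 30 min in serum-free DMEM with 200 nM PS. Washed free of PS and imaged at 640X under phase contrast and HPPH fluorescence (Ex 410/40, Em 675/750 nm). Cell PS also quantified by solubilising cells and reading fluorescence (Ex 415, Em 667 nm).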

[11] = Drug uptake in human BCC1 cells assessed as deposition in mitochondria at 200 nM after 30 mins by HPPH fluorescence spectrophotometry; assay type: ADME; conditions: bcc1, 0.5 h, 0.2 µM; how it was run: as §2
[12] = system: Colon 26; assay: Antitumor activity against mouse Colon 26 cells xenografted in parenterally dosed BALB/c mouse assessed as tumor cure at 1 umol/kg after 24 hrs followed by illumination with 128 J/cm'2, 14 mW/cm'2 laser light measured after 60 days; assay type: functional
How it was run: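 Subcutaneous Colon26 tumours in BALB/c mice (10/group), dosed at 4–5 mm diameter with 1 μmol/kg PS. At 24 h, unanaesthetised restrained mice received laser light to the tumour (665, 660 or 674 nm by compound; 128 J/cm², 14 mW/cm²). Tumours measured daily (V = L·W²/2). Cure means no palpable tumour by day 60–90. Euthanasia at 400 mm³.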

[13] = Drug uptake in human BCC1 cells assessed as subcellular localization at 3.2 uM after 4 hrs by HPPH fluorescence spectrophotometry; assay type: ADME, cell-based; conditions: bcc1, 4 h; how it was run: as §1
[14] = Photostability of the compound in 17% bovine calf serum assessed as rate of photobleaching at 6.5 uM after 20 to 22 mins in presence of light (75 mW/cm'2); assay type: ADME; conditions: cattle, read-out: Drug degradation
How it was run: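 Equimolar (6.5 μM) photosensitizer solutions in 17% bovine calf serum were irradiated at 75 mW/cm². Absorption spectra were recorded at successive time points, and the normalized long-wavelength absorbance was plotted against time to follow photobleaching.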

[15] = Drug uptake in human BCC1 cells at 200 nM incubated for 30 mins measured after 4 to 24 hrs by fluorescent microscopy; assay type: ADME, cell-based; conditions: bcc1, 0.5 h, 0.2 µM
[16] = system: Colon 26; assay: Photosensitizing activity in mouse Colon 26 assessed as cell viability at 0.3 uM after 24 hrs followed by illumination with 665 nm laser light and 48 hrs incubation in dark by MTT assay; assay type: functional, cell-based
How it was run: (§3)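 Colon26 cells, 3×10³/well in RPMI/10% FCS, were incubated 24 h in the dark with photosensitizer at 0.3 μM or 0.0625 μM. Medium was replaced with drug-free complete medium before illumination at 0–4 J/cm², 3.2 mW/cm², at each compound's peak wavelength (660, 665 or 674 nm). After 48 h in the dark, MTT was added for the last 4 h and absorbance read at 570 nm. Four replicate wells per condition, three independent experiments.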

[17] = system: Mus musculus; assay: Drug uptake in BALB/c mouse xenografted with mouse Colon 26 cells at 1 umol/kg, iv after 72 hrs by fluorescence imaging; assay type: ADME, organism-based; conditions: in vivo
How it was run: (§4)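 BALB/c mice (3/group) with Colon26 tumours (1×10⁶ cells s.c., right axilla, grown to 4–5 mm) were shaved and given 1.0 μmol/kg PS i.v. Whole-body fluorescence imaged under ketamine/xylazine at 24, 48 and 72 h: 540/40 nm illumination, long-pass emission filter, spectral unmixing of autofluorescence. Read-out is mean intensity of a 20 mm tumour ROI (AU), mean ± SD of 3 mice.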

[18] = system: Colon 26; assay: Drug uptake in mouse Colon 26 cells at 400 nM after 24 hrs by flow cytometry; assay type: ADME, cell-based; conditions: colon 26, 24 h, 0.4 µM
How it was run: (§5)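 Colon26 cells seeded at 0.33×10⁶ per well and grown overnight, then given 100–800 nM PS in triplicate at 37°C, with no-PS wells for autofluorescence. Harvested by trypsin, spun cold, and run on flow cytometry (Ex 633 nm, Em 730±45 nm, 10,000 events). Value is mean fluorescence of triplicates minus autofluorescence.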

[19] = Drug uptake in BALB/c mouse tumor xenografted with mouse Colon 26 cells at 1 umol/kg, iv after 24 hrs by fluorescence imaging; assay type: ADME, organism-based, Neoplasm; conditions: in vivo; how it was run: as §4
[20] = Drug uptake in human BCC1 cells assessed as subcellular localization at 0.2 uM after 4 hrs by HPPH fluorescence spectrophotometry; assay type: ADME, cell-based; conditions: bcc1, 4 h; how it was run: as §1
[21] = Drug uptake in human BCC1 cells assessed as deposition in mitochondria at 0.2 uM after 30 mins by HPPH fluorescence spectrophotometry; assay type: ADME; conditions: bcc1, 0.5 h; how it was run: as §2
[22] = Drug uptake in human BCC1 cells assessed as deposition in mitochondria at 0.2 uM after for 30 mins by phase contrast microscopy; assay type: ADME; conditions: bcc1, 0.5 h; how it was run: as §2
[23] = Drug uptake in tumor of BALB/c mouse xenografted with mouse Colon 26 cells at 1 umol/kg, iv after 24 hrs by fluorescence imaging; assay type: ADME, organism-based, Neoplasm; conditions: in vivo
How it was run: (§6)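 BALB/c mice carried subcutaneous Colon26 tumors (1×10⁶ cells, right posterior axilla) grown to 4–5 mm and were given 1 μmol/kg i.v. At 24 h the tumor was surgically removed and imaged, and the skin flap was imaged separately. Excitation was 540/40 nm with long-pass emission, followed by spectral unmixing of autofluorescence.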

[24] = system: Colon 26; assay: Photosensitizing activity in mouse Colon 26 assessed as cell viability at 0.0625 uM after 24 hrs followed by illumination with 665 nm laser light and 48 hrs incubation in dark by MTT assay in presence of serum; assay type: functional, cell-based; how it was run: as §3
[25] = system: Zone of skin; assay: Drug uptake in skin of BALB/c mouse xenografted with mouse Colon 26 cells measured after removal of tumor at 1 umol/kg, iv after 24 hrs by fluorescence imaging; assay type: ADME, organism-based; conditions: in vivo; how it was run: as §6
[26] = system: Colon 26; assay: Drug uptake in mouse Colon 26 cells at 800 nM after 24 hrs by flow cytometry; assay type: ADME, cell-based; conditions: colon 26, 24 h, 0.8 µM; how it was run: as §5
[27] = system: Mus musculus; assay: Drug uptake in BALB/c mouse xenografted with mouse Colon 26 cells at 1 umol/kg, iv after 24 hrs by fluorescence imaging; assay type: ADME, organism-based; conditions: in vivo; how it was run: as §4
[28] = system: Spleen; assay: Drug uptake in parenterally dosed BALB/c mouse spleen xenografted with mouse Colon 26 cells after 72 hrs by PET analysis; assay type: ADME, organism-based; conditions: in vivo
How it was run: (§7)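 Tumor-bearing BALB/c mice (Colon26, subcutaneous) received ¹²⁴I-labeled photosensitizer via the tail vein at 15–50 μCi. Three mice per time point were sacrificed at 24, 48 and 72 h. Organs were removed, weighed and counted in a γ-well counter. Uptake was expressed as %ID/g tissue.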

[29] = Drug uptake in human BCC1 cells assessed as subcellular localization at 0.2 uM after 4 hrs by phase contrast microscopy; assay type: ADME, cell-based; conditions: bcc1, 4 h; how it was run: as §1
[30] = system: Intestine; assay: Drug uptake in parenterally dosed BALB/c mouse intestine xenografted with mouse Colon 26 cells after 72 hrs by PET analysis; assay type: ADME, organism-based; conditions: in vivo, other; how it was run: as §7
[31] = system: Mus musculus; assay: Drug uptake in BALB/c mouse xenografted with mouse Colon 26 cells at 1 umol/kg, iv after 48 hrs by fluorescence imaging; assay type: ADME, organism-based; conditions: in vivo; how it was run: as §4
[32] = system: Liver; assay: Drug uptake in parenterally dosed BALB/c mouse liver xenografted with mouse Colon 26 cells after 72 hrs by PET analysis; assay type: ADME, organism-based; conditions: in vivo; how it was run: as §7

Structure (SMILES) | Activity [2] | Activity [3] | Ratio [4] | Activity [5] | Activity [8] | Drug uptake [10] | Drug uptake [11] | Activity [12] [%] | degraded at 6.5 µM [14] [%] | Drug uptake [15] | Drug uptake [17] | Drug uptake [18] | Drug uptake [19] | Drug uptake [23] | Activity [24] | Drug uptake [25] | Drug uptake [26] | Drug uptake [27] | Drug uptake [31] | also measured
CCC1=C(C)c2cc3[nH]c(cc4nc(c5c6[nH]c(cc1n2)c(C)c6C(=O)C5)C(CCC(=O)OC)[C@@H]4C)c(C)c3C(C)OCc1cccc(I)c1 (stereo partly drawn) | Active | Active | 5 | Dose-dependent effect | Active | Active | Active | 20 |  |  |  |  |  |  |  |  |  |  |  | Drug uptake [1]: Active; Drug uptake [6]: Active; Drug uptake [7]: Active; Drug uptake [9]: Active; Drug uptake [13]: Active
CCC1=C(C)c2cc3[nH]c(cc4nc(c5c6[nH]c(cc1n2)c(C)c6C(=O)C5)C(CCC(=O)O)[C@@H]4C)c(C)c3C(C)OCc1cccc(I)c1 (stereo partly drawn) | Active | Active | 4 | Dose-dependent effect | Active | Active | Active |  | 50 | Active | Active | Active | Active | Active | Active | Not Active | Active | Active | Active | Activity [16]: Active; Drug uptake [20]: Active; Drug uptake [21]: Active; Drug uptake [22]: Active; Drug uptake [28]: Active; Drug uptake [29]: Active; Drug uptake [30]: Active; Drug uptake [32]: Active
CC[C@H]1c2cc3[nH]c4c(c5nc(cc6[nH]c(cc(n2)[C@@H]1C)c(C(C)OCc1cccc(I)c1)c6C)C(C)=C5CCC(=O)O)CC(=O)c4c3C (stereo partly drawn) | Active | Active | 4 | Dose-dependent effect | Active | Active | Active | 60 | 50 | Active | Active | Active | Active | Active | Active | Not Active | Active | Active | Active | 
